Results reported in ChEMBL document CHEMBL2150893, “Synthesis of β-ionone derived chalcones as potent antimicrobial agents” (2012).
≈ marks a conversion by molar mass, not a printed value. Calls of active or inactive are those of the source. The rule behind the calls is not given here.

What was measured:
[1] = system: Escherichia coli; test: Antibacterial activity against Escherichia coli MTCC 82 after 24 hrs by serial dilution method; type: functional; details: MTCC 82, 24 h
Summary of the method: (§1)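 Serial tube dilution MIC. Strains were grown in nutrient broth to an OD600 of 0.4-0.6. Compounds were tested at 0.78, 1.56, 3.12, 6.25, 12.5, 25 and 50 µg/ml, each in a separate tube containing 5 ml nutrient broth plus 1 ml compound solution. Tubes were incubated 24 h with shaking at 180 rpm. Growth was followed by optical density at 600 nm.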

[2] = system: Pseudomonas aeruginosa; test: Antibacterial activity against Pseudomonas aeruginosa MTCC 2642 after 24 hrs by serial dilution method; type: functional; details: MTCC 2642, 24 h; summary of the method: as §1
[3] = system: Bacillus subtilis; test: Antibacterial activity against Bacillus subtilis MTCC 2451 after 24 hrs by serial dilution method; type: functional; details: MTCC 2451, 24 h; summary of the method: as §1
[4] = system: Salmonella typhi; test: Antibacterial activity against Salmonella typhi after 24 hrs by serial dilution method; type: functional, Salmonella enterica subsp. enterica serovar Typhi; details: Salmonella enterica
Summary of the method: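 Serial tube dilution MIC in nutrient broth. Bacteria were grown until OD600 reached 0.4-0.6. Tubes held 5 ml broth plus 1 ml compound at 0.78, 1.56, 3.12, 6.25, 12.5, 25 or 50 µg/ml and were shaken at 180 rpm for 24 h. Initial medium OD was read at 600 nm.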

[5] = system: Candida albicans; test: Antifungal activity against Candida albicans MTCC 3018 after 24 hrs by serial dilution method; type: functional; details: MTCC 3018, 24 h
Summary of the method: (§2)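 Fungal MIC by serial tube dilution. Dilutions of test compounds (1.9–500 µg/ml) were made from stock solution. Each tube held 1 ml nutrient broth and received 20 µl of standard strain culture.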

[6] = system: Aspergillus niger; test: Antifungal activity against Aspergillus niger MTCC 1344 after 24 hrs by serial dilution method; type: functional; details: MTCC 1344, 24 h; summary of the method: as §2
[7] = system: Nannizzia gypsea; test: Antifungal activity against Microsporum gypseum MTCC 4490 after 24 hrs by serial dilution method; type: functional; details: MTCC 4490, 24 h; summary of the method: as §2
[8] = system: Klebsiella pneumoniae; test: Antibacterial activity against Klebsiella pneumoniae MTCC 530 after 24 hrs by serial dilution method; type: functional, organism-based
[9] = Antifungal activity against Cryptococcus gastricus MTCC 1715 after 24 hrs by serial dilution method; type: functional; details: Goffeauzyma gastrica; summary of the method: as §2
[10] = system: Saccharomyces cerevisiae; test: Antifungal activity against Saccharomyces cerevisiae MTCC 172 after 24 hrs by serial dilution method; type: functional; details: MTCC 172, 24 h; summary of the method: as §2
[11] = system: Staphylococcus aureus; test: Antibacterial activity against Staphylococcus aureus MTCC 96 after 24 hrs by serial dilution method; type: functional; details: MTCC 96, 24 h; summary of the method: as §1

SMILES	MIC [1]	MIC [2]	MIC [3]	MIC [4]	MIC [5]	MIC [6]	MIC [7]	Activity [8]	MIC [9]	MIC [10]	MIC [11]
COc1ccc(/C=C/C(=O)/C=C/C2=C(C)CCCC2(C)C)cc1OC	42 µg/mL (≈ 123 µM)	55.5 µg/mL (≈ 163 µM)	22.5 µg/mL (≈ 66.1 µM)	> 100 µg/mL							
CC1=C(/C=C/C(=O)/C=C/C=C/c2ccccc2)C(C)(C)CCC1	6.25 µg/mL (≈ 20.4 µM)	> 100 µg/mL	3.12 µg/mL (≈ 10.2 µM)	50 µg/mL (≈ 163 µM)	> 100 µg/mL	25 µg/mL (≈ 81.6 µM)	> 100 µg/mL	inactive	55.5 µg/mL (≈ 181 µM)	80 µg/mL (≈ 261 µM)	6.25 µg/mL (≈ 20.4 µM)
COc1ccccc1/C=C/C(=O)/C=C/C1=C(C)CCCC1(C)C	31.5 µg/mL (≈ 101 µM)	> 100 µg/mL	25 µg/mL (≈ 80.5 µM)	> 100 µg/mL	> 100 µg/mL	92.5 µg/mL (≈ 298 µM)	88.5 µg/mL (≈ 285 µM)		> 100 µg/mL	61.4 µg/mL (≈ 198 µM)	22.2 µg/mL (≈ 71.5 µM)
CC1=C(/C=C/C(=O)/C=C/c2ccc([N+](=O)[O-])cc2)C(C)(C)CCC1	6.25 µg/mL (≈ 19.2 µM)	12.5 µg/mL (≈ 38.4 µM)	3.12 µg/mL (≈ 9.59 µM)	> 100 µg/mL	11.2 µg/mL (≈ 34.4 µM)	9.6 µg/mL (≈ 29.5 µM)	82 µg/mL (≈ 252 µM)		90.4 µg/mL (≈ 278 µM)	19.5 µg/mL (≈ 59.9 µM)	25 µg/mL (≈ 76.8 µM)
CC1(C)S[C@@H]2[C@H](NC(=O)[C@H](N)c3ccc(O)cc3)C(=O)N2[C@H]1C(=O)O [AMOXICILLIN]	0.12 µg/mL (≈ 0.328 µM)	1 µg/mL (≈ 2.74 µM)	0.5 µg/mL (≈ 1.37 µM)	0.9 µg/mL (≈ 2.46 µM)							0.5 µg/mL (≈ 1.37 µM)
CC1=C(/C=C/C(=O)/C=C/c2ccccc2Br)C(C)(C)CCC1		> 100 µg/mL	40.2 µg/mL (≈ 112 µM)		31.2 µg/mL (≈ 86.8 µM)	7.6 µg/mL (≈ 21.2 µM)	> 100 µg/mL		> 100 µg/mL	3.9 µg/mL (≈ 10.9 µM)	25 µg/mL (≈ 69.6 µM)
COc1cc(/C=C/C(=O)/C=C/C2=C(C)CCCC2(C)C)cc(OC)c1OC		22.5 µg/mL (≈ 60.7 µM)	> 100 µg/mL	45 µg/mL (≈ 121 µM)				inactive			19.5 µg/mL (≈ 52.6 µM)
COC1=CC(=O)C[C@@H](C)[C@]12Oc1c(Cl)c(OC)cc(OC)c1C2=O [GRISEOFULVIN]					1.9 µg/mL (≈ 5.39 µM)	1.9 µg/mL (≈ 5.39 µM)	1.9 µg/mL (≈ 5.39 µM)		1.9 µg/mL (≈ 5.39 µM)	1.9 µg/mL (≈ 5.39 µM)	
CC1=C(/C=C/C(=O)/C=C/c2ccc(Br)cc2)C(C)(C)CCC1	> 100 µg/mL	> 100 µg/mL		> 100 µg/mL							
OC(Cn1cncn1)(Cn1cncn1)c1ccc(F)cc1F [FLUCONAZOLE]					3.9 µg/mL (≈ 12.7 µM)	1.9 µg/mL (≈ 6.2 µM)	1.9 µg/mL (≈ 6.2 µM)		31.2 µg/mL (≈ 102 µM)	1.9 µg/mL (≈ 6.2 µM)	
CC1=C(/C=C/C(=O)/C=C/c2ccccc2C)C(C)(C)CCC1	30.5 µg/mL (≈ 104 µM)		25 µg/mL (≈ 84.9 µM)	55.5 µg/mL (≈ 188 µM)	72 µg/mL (≈ 245 µM)	> 100 µg/mL	> 100 µg/mL	inactive	> 100 µg/mL	96 µg/mL (≈ 326 µM)	> 100 µg/mL
CC1=C(/C=C/C(=O)/C=C/c2ccccc2)C(C)(C)CCC1	1.56 µg/mL (≈ 5.56 µM)	12.5 µg/mL (≈ 44.6 µM)	3.12 µg/mL (≈ 11.1 µM)	12.5 µg/mL (≈ 44.6 µM)	> 100 µg/mL	> 100 µg/mL	> 100 µg/mL	inactive	78 µg/mL (≈ 278 µM)	61.5 µg/mL (≈ 219 µM)	3.12 µg/mL (≈ 11.1 µM)
CC1=C(/C=C/C(=O)/C=C/c2ccc(Cl)cc2)C(C)(C)CCC1	3.12 µg/mL (≈ 9.91 µM)	12.5 µg/mL (≈ 39.7 µM)	6.25 µg/mL (≈ 19.9 µM)	> 100 µg/mL	> 100 µg/mL	> 100 µg/mL	> 100 µg/mL	inactive	> 100 µg/mL	12.5 µg/mL (≈ 39.7 µM)	25 µg/mL (≈ 79.4 µM)
